High-throughput results: PubChem BioAssay, Broad Institute
Shown are actives, neighbours in structure and some others; about 2.5% of the full set was active somewhere.
S100A4 MyoIIA: S100A4-myosin IIA interaction inhibition; S100A4/TAMRA-MyoIIA peptide fluorescence polarization; P26447; 360,000 tested, 0.14% active; inhibition, % at 10.7 µM;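 active = mean inhibition of at least 70% across replicates, with every replicate also reaching that level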
Target sequence (P26447 whole entry, looked up): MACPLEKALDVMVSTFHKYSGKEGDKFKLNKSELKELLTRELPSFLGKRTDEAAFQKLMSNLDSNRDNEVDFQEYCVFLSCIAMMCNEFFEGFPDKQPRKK
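Test system: S100A4 monomer protein. Medium: HEPES buffer with Ca2+, pH 7.2. Reagent: fluorescent myosin IIA peptide, 5 nM. Compound dosing: single-point compound testing. Timing: 5 min between mix addition and reading. Benchmarks: DMSO neutral and TFP positive wells.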
FGF22 binding: binders of recombinant human FGF22 by thermal shift. SYPRO orange fluorescence; percent of sucrose octasulfate shift, DMSO zero. activity (Tm shift, normalised), % at 9.99 µM. 340,000 tested, 1.5% active. AID 651658;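 active = mean Tm shift, scaled 0 neutral to 100 positive control, at about 1.3% or above, every replicate too, limit read from the data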
Target sequence (Q9HCT0 whole entry, looked up): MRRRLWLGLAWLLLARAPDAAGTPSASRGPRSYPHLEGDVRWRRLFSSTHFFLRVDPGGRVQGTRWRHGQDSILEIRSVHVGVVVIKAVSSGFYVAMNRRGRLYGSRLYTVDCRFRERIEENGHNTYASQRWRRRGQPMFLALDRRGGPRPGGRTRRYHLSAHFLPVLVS
SIRT5 block: sirtuin-5 (human) deacylase inhibition | Q9NXA8 | Purified SirT5, succinyl-peptide AMC, trypsin-coupled fluorescence | inhibition, % at 15 µM | 330,000 tested, 1.1% active | AID 652115; in the data active = inhibition above about 15%
Target sequence (Q9NXA8 whole entry, looked up): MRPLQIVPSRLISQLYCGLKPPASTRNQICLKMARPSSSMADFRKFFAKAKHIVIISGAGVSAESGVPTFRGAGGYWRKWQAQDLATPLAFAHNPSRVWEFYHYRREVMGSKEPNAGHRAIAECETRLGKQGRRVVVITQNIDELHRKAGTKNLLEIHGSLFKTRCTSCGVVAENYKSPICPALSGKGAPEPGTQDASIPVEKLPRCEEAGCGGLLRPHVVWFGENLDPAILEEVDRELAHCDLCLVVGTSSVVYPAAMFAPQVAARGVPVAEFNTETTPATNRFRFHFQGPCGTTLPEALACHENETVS
E-sel inducer: induces E-selectin expression in human endothelial cells | P16581 | HUVEC E-selectin immunofluorescence imaging; normalized: neutral wells 0, TNF-alpha wells 100 | activation, % at 7.58 µM | 260,000 tested, 0.37% active | AID 686992;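 active = mean E-selectin-positive cell signal at least 10% of the positive control, reached in at least 60% of replicates, without over 20% cell loss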
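Read-out: % PE-positive cells | Test system: HUVEC | Doses: One compound dose added by pin transfer | Buffer or medium: EGM-2 over gelatin coat | Signal: Immunofluorescence imaging | Benchmarks: TNF-alpha, DMSO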
miR-122 sensor: blocks miR-122 activity in Huh7 sensor cells. Huh7 miR-122 Renilla luciferase sensor, 48 h; neutral wells = 0, positive control = 100. activation (reporter increase), % at 12.5 µM. 340,000 tested, 0.3% active;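 active = mean replicate activation score at least 90 and every replicate individually at or above 90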;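 note: higher luciferase means less miR-122 activity so hits act as miR-122 inhibitors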
Each line names hits and unclear results; the compound was inactive in the other large screens.

Cc1c([N+](=O)[O-])cc(C(=O)NCc2ccc(F)cc2)cc1[N+](=O)[O-]	SIRT5 block 111 (no result: E-sel inducer)
Cc1cc(Cl)c(S(=O)(=O)Nc2ccc3c(c2)OCCO3)cc1OCC(=O)NC1CCCCC1	miR-122 sensor 157 (no result: S100A4 MyoIIA, FGF22 binding, SIRT5 block, E-sel inducer)
C[C@@H]1CN([C@@H](C)CO)C(=O)c2cc(NC(=O)Nc3ccc(C(F)(F)F)cc3)ccc2O[C@@H]1CN(C)Cc1ccc(C(F)(F)F)cc1	none
CCNC(=O)c1ccc(C2SCC(=O)N2Cc2ccco2)cc1 (stereo not given)	none (no result: S100A4 MyoIIA, FGF22 binding, SIRT5 block, E-sel inducer)
CC(C)NC(=O)Nc1ccc2c(c1)C(=O)N([C@@H](C)CO)C[C@@H](C)[C@@H](CN(C)Cc1ccc(C(F)(F)F)cc1)O2	E-sel inducer 59
C[C@H]1CN([C@@H](C)CO)S(=O)(=O)c2ccc(-c3cncnc3)cc2O[C@H]1CN(C)Cc1ccccn1	SIRT5 block -0.3 (no result: E-sel inducer)
CO[C@H]1CN(C)C(=O)c2ccc(NC(=O)NC(C)C)cc2OC[C@H](C)N(Cc2ccccc2)C[C@H]1C	SIRT5 block 23
O=c1nc(N/N=C/c2ccccn2)cn[nH]1	FGF22 binding 44.0 (no result: E-sel inducer, miR-122 sensor)
O=C(COc1ccc(-n2ccnc2)cc1)Nc1cccc(Cl)c1	SIRT5 block 23 (no result: miR-122 sensor)
C=CC[C@@H](CC(=O)N(CCO)Cc1ccccc1)C(=O)N[C@H](COC(=O)[C@@H](CC=C)CC(=O)OC(C)(C)C)Cc1c[nH]c2ccccc12	none (no result: SIRT5 block)
Cc1cc(=O)[nH]c(=O)n1Cc1ccccc1	FGF22 binding 43
COc1ccc(Cl)cc1N(CC(=O)N(C)C)S(=O)(=O)c1ccc(C)c([N+](=O)[O-])c1	miR-122 sensor 101 (no result: E-sel inducer)
CNC[C@H]1Oc2c(NC(=O)Nc3ccc4c(c3)OCO4)cccc2C(=O)N([C@@H](C)CO)C[C@H]1C	SIRT5 block 99
CC(C)NC(=O)Nc1cccc2c1O[C@@H](CN(C)Cc1ccncc1)[C@@H](C)CN([C@@H](C)CO)C2=O	none
CCC(=O)N1C[C@@H](C)[C@@H](OC)CN(C)C(=O)c2cc(NC(=O)CC(F)(F)F)ccc2OC[C@H]1C	none (no result: miR-122 sensor)
CC(NC(=O)COC(=O)/C=C/c1ccc([N+](=O)[O-])cc1)c1ccccc1 (stereo not given)	none (no result: miR-122 sensor)
COc1ccc(S(=O)(=O)N2CCC(NC(=O)C(Cc3cccc(OC)c3OC)NC(C)=O)CC2)cc1 (stereo not given)	SIRT5 block 18 (no result: E-sel inducer)
O=C(c1cccnc1)N1CC[C@@H]2[C@@H](CO)Nc3ccc(C4=CCCCC4)cc3[C@@H]21	SIRT5 block 17
O=C(C[C@H]1C=C[C@@H](NC(=O)Nc2cc(F)ccc2F)[C@@H](CO)O1)NCc1ccccn1	none (no result: miR-122 sensor)
C[C@@H]1CN([C@H](C)CO)C(=O)c2cc(NC(=O)Cn3cnnn3)ccc2O[C@H]1CN(C)C(=O)Nc1cccc2ccccc12	none
C[C@H]1CN([C@@H](C)CO)C(=O)c2cccc(NS(C)(=O)=O)c2O[C@H]1CN(C)S(C)(=O)=O	E-sel inducer 36
O=C(c1cccc(F)c1)N1C[C@H]2[C@@H](c3ccccc31)[C@@H](CO)N2C(=O)C1CCCCC1	none (no result: FGF22 binding)
O=C(CCc1ccc(S(=O)(=O)NC2CCCCC2)cc1)Nc1ccccc1	none (no result: S100A4 MyoIIA, FGF22 binding, SIRT5 block, E-sel inducer)
Cc1ccc(Nc2nc3ccccc3s2)cc1	FGF22 binding 1.5 (no result: miR-122 sensor)
COc1ccc(C(=O)N2c3ccccc3C=CC2C#N)cc1 (stereo not given)	E-sel inducer 91.1 (no result: miR-122 sensor)
O=C(COc1nncc2ccccc12)Nc1c(F)c(F)c(F)c(F)c1F	none (no result: miR-122 sensor)
CCc1nc(N=C(N)N)nc2ccccc12	FGF22 binding 43.3 (no result: E-sel inducer, miR-122 sensor)
COCCN(C(=O)CSc1nnc(-c2ccccc2F)n1C)c1c(N)n(Cc2ccccc2)c(=O)[nH]c1=O	FGF22 binding 43
C[C@H](CO)N1C[C@H](C)[C@H](CN(C)C(=O)C2CCCCC2)Oc2ncc(C#CC3CCCCC3)cc2C1=O	none
CCCNC(=O)NC[C@H]1[C@@H](c2ccc(C3=CCCC3)cc2)[C@H](CO)N1C(=O)CC	none
Cc1ccccc1C(=O)NC(=S)NCCC1=CCCCC1	SIRT5 block 35 (no result: E-sel inducer)
COc1ccc2c3c([nH]c2c1)[C@H](CO)NCC31CN(C(=O)C2CC2)C1	none (no result: miR-122 sensor)
COc1cc(COCC(O)CN2CCN(Cc3ccccc3)CC2)cc(OC)c1OC (stereo not given)	FGF22 binding 44 (no result: E-sel inducer)
Cc1ccc(NC(=O)CN2C(=O)S/C(=C\c3cccn3-c3cccc(C(=O)O)c3)C2=O)cc1C	none (no result: E-sel inducer, miR-122 sensor)
Cc1ccc(S(=O)(=O)N2CCN(Cc3ccsc3)CC2)cc1	FGF22 binding 43 (no result: miR-122 sensor)
Cc1cc(=O)c2ccccc2n1CC(=O)NCc1ccccc1	none (no result: S100A4 MyoIIA, FGF22 binding, SIRT5 block, E-sel inducer)
CCc1c(C)nc(SCC(=O)N2CCN(c3ccccc3OC)CC2)[nH]c1=O	none
O=C(CSc1ncn[nH]1)NC1CCCc2ccccc21 (stereo not given)	FGF22 binding 43 (no result: E-sel inducer, miR-122 sensor)
COc1ccc2c3c([nH]c2c1)[C@@H](CO)N(C(=O)C1CCCC1)CC31CN(S(C)(=O)=O)C1	none (no result: miR-122 sensor)
Cc1cc(C(=O)N/N=C/C=C/c2ccc([N+](=O)[O-])cc2)n[nH]1	E-sel inducer 53.9 (no result: miR-122 sensor)
CCOC(=O)c1c(NC(=O)CC2SC(N)=NC2=O)sc(C)c1C (stereo not given)	FGF22 binding 43 (no result: miR-122 sensor)
C[C@H]1CN([C@@H](C)CO)C(=O)CCCn2nncc2CO[C@@H]1CN(C)S(=O)(=O)c1ccc(C#N)cc1	none (no result: miR-122 sensor)
C[C@@H]1CN([C@H](C)CO)C(=O)Cc2cc(NS(C)(=O)=O)ccc2O[C@H]1CN(C)S(=O)(=O)c1cn(C)cn1	E-sel inducer 389.1 (no result: S100A4 MyoIIA, SIRT5 block)
O=C(Nc1nc2ccccc2s1)c1ccccc1[N+](=O)[O-]	none
CC(C)c1ccc(NC2CCCN(C(=O)CCN3CCCC3=O)C2)cc1 (stereo not given)	none
CO[C@H]1CN(C)C(=O)c2ccc(NC(=O)C3CC3)cc2OC[C@H](C)N(CC2CCCC2)C[C@@H]1C	none (no result: miR-122 sensor)
CCCNC(=O)Nc1ccc2c(c1)C(=O)N(C)C[C@@H](OC)[C@@H](C)CN(CCC(F)(F)F)[C@H](C)CO2	none (no result: S100A4 MyoIIA, FGF22 binding, SIRT5 block)
Cn1c(N)c(N2CCCCC2)c(=O)n(CC(=O)Nc2cccc(C#N)c2)c1=O	FGF22 binding 43.0 (no result: SIRT5 block)
Cc1cc(C)c(S(=O)(=O)/N=C2\C=C(Nc3ccc(C(=O)O)cc3)C(=O)c3ccccc32)c(C)c1	none
Cc1ccc(-c2nc3ccc(Cl)cn3c2Cc2ccsc2)cc1	none
O=C(O)c1c2c(nc3ccccc13)/C(=C/c1cccc([N+](=O)[O-])c1)CCC2	SIRT5 block 97 (no result: E-sel inducer)
C[C@H](CO)N1C[C@H](C)[C@H](CN(C)Cc2ccncc2)OCCCC[C@H](C)Oc2ccc(NC(=O)Nc3ccc4c(c3)OCO4)cc2C1=O	none
O=S(=O)(c1ccccc1)c1nc(-c2cccc(Cl)c2)oc1N1CCOCC1	none (no result: miR-122 sensor)
COc1ccc(NC(=O)N(C)C[C@H]2Oc3ccc(NC(=O)Cc4cn(C)c5ccccc45)cc3C(=O)N([C@H](C)CO)C[C@@H]2C)cc1	E-sel inducer 32
COC(=O)N/N=C/c1cn(Cc2ccc(Cl)cc2Cl)c2ccccc12	SIRT5 block 20 (no result: E-sel inducer)
